Active and inactive are the calls of the source. The rule behind the calls is not given here.
Assays:
Translocator protein = Translocator protein (Rattus norvegicus, UniProt P16257); experiment: (§1) Displacement of [3H]PK11195 from TSPO in rat kidney mitochondrial membrane after 90 mins by liquid scintillation counting method; assay type: cell membranes
Procedure, shortened: (§2)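 TSPO binding by radioligand displacement of the TSPO-selective [3H]PK11195 across a concentration range; Ki derived.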

[1] = target: Translocator protein (Rattus norvegicus) (UniProt P16257); experiment: as §1; assay type: cell membranes; procedure, shortened: as §2
Sequence of Translocator protein (Rattus norvegicus) (P16257 whole entry, looked up): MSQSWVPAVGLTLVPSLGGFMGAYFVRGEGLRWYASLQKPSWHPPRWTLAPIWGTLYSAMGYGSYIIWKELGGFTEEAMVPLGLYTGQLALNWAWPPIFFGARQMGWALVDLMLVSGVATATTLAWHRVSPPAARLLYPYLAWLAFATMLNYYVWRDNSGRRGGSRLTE

[2] = Antiproliferative activity against human U343MG cells expressing wild type p53 after 48 hrs by MTS assay; conditions: U-343MG
[3] = Antiproliferative activity against human U87MG cells expressing wild type p53 after 48 hrs by MTS assay; conditions: U-87 MG
T98G = experiment: Growth inhibition of human T98G cells expressing p53 mutant after 48 hrs by MTS assay relative to control; assay type: functional
Procedure, shortened: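 Wild-type p53 U87MG and U343MG cells and mutant-p53 T98G cells were treated with a range of compound concentrations, using the same protocol for each line. Viability was read by MTS assay, and the 48 h treatment with 100 nM–10 µM is stated for U87MG. Results are given as percent inhibition or viable cells versus control, with IC50 taken from concentration–response curves.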

Homo sapiens = organism: Homo sapiens; experiment: Growth inhibition of human U87MG-derived CSC at 100 uM after 7 days by MTS assay relative to control; assay type: functional
Procedure, shortened: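 Glioma CSC viability measured after 24 h and after prolonged (seven-day) exposure, at concentrations up to 100 µM; CSC depletion expressed versus control.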

[4] = Antiproliferative activity against human MSC at 0.01 to 10 uM after 48 hrs by MTS assay; conditions: in the assay text read “0.1 to 10 uM” for “0.01 to 10 uM”
Procedure, shortened: (§3)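 Non-tumoural human mesenchymal stem cells exposed to 100 nM-10 µM for 48 h; viability read by MTS assay.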

[5] = Antiproliferative activity against human MSC at 10 uM after 48 hrs by MTS assay; procedure, shortened: as §3
[6] = Growth inhibition of human U87MG cells at 50 uM after 72 hrs by MTS assay relative to control; assay type: functional, U-87MG ATCC; conditions: U-87 MG, read-out: GI
Procedure, shortened: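 U87MG cells were exposed to temozolomide (50 µM) alone or combined with 100 nM dual inhibitor for at least 72 h. Viability was measured and expressed as reduction relative to untreated control.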

Sequence of Translocator protein (P16257 whole entry, looked up): as above

Row | Compound | Ki (Translocator protein) [nM] | inhibition [1] | IC50 [2] [nM] | IC50 [3] [nM] | growth inhibition (GI) (T98G) | growth inhibition (GI) (Homo sapiens) [%] | Activity [4] | Activity [5] | inhibition of growth at 50 µM [6] [%]
1 | CC[C@H](C)[C@H](NC(=O)[C@@H](NC(=O)C(=O)c1c(-c2ccccc2)[nH]c2ccccc12)C(C)C)C(=O)OC | 783 | Dose-dependent effect | – | – | – | – | – | – | –
2 | COc1ccc(C2=NC(c3ccc(Cl)cc3)C(c3ccc(Cl)cc3)N2C(=O)N2CCNC(=O)C2)c(OC(C)C)c1 (centres undefined) | – | – | 12600 | 6500 | inactive | 45 | – | – | –
3 | COC(=O)[C@H](CC(C)C)NC(=O)[C@@H](NC(=O)C(=O)c1c(-c2ccccc2)[nH]c2ccccc12)C(C)C | 365 | Dose-dependent effect | – | – | – | – | – | – | –
4 | CCOC(=O)[C@H](Cc1ccccc1)NC(=O)[C@H](CC(C)C)NC(=O)C(=O)c1c(-c2ccccc2)[nH]c2ccccc12 | 430 | Dose-dependent effect | 2100 | 2600 | inactive | 65 | Non-toxic | Toxic | –
5 | Cn1nnc2c(C(N)=O)ncn2c1=O [TEMOZOLOMIDE] | – | – | – | – | – | – | – | – | 55
6 | CC[C@H](C)[C@H](NC(=O)C(=O)c1c(-c2ccccc2)[nH]c2ccccc12)C(=O)N[C@H](C(=O)OC)[C@@H](C)CC | 1000 | Dose-dependent effect | – | – | – | – | – | – | –
